Experimental data as given in ChEMBL document CHEMBL4819102, “SAR insights into TET2 catalytic domain inhibition: Synthesis of 2-Hydroxy-4-Methylene-pentanedicarboxylates” (Bioorg Med Chem, 2021).
Active and inactive are the calls of the source. The rule behind the calls is not given here.

How the values were obtained:
THP-1 [1] = experiment: Inhibition of TET in human THP-1 cells assessed as reduction in 5hmc/5mc level at 50 uM incubated for 12 hrs by dot blot analysis relative to control; assay type: cell-based
How it was run: (§1)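 THP1 cells at 0.3x10^6/mL exposed 12 h to ester prodrugs (25, 50, 100 µM) with 100 µM sodium ascorbate. Genomic DNA denatured in NaOH/EDTA at 95 °C, two-fold serial dilutions dot-blotted, probed with anti-5hmC and anti-5mC antibodies, and loading checked by methylene blue. Inhibition taken from the 5hmC/5mC ratio; means of at least three experiments, below 5% reported not detected.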

THP-1 [2] = experiment: Inhibition of TET in human THP-1 cells assessed as reduction in 5hmc/5mc level at 100 uM incubated for 12 hrs by dot blot analysis relative to control; assay type: cell-based; how it was run: as §1
THP-1 [3] = experiment: Inhibition of TET in human THP-1 cells assessed as reduction in 5hmc/5mc level at 25 uM incubated for 12 hrs by dot blot analysis relative to control; assay type: cell-based; how it was run: as §1
[4] = Inhibition of TET (unknown origin); set-up: species or system Homo sapiens
[5] = biological target: T1, Methylcytosine dioxygenase TET2 (Homo sapiens, UniProt Q6N021); experiment: Binding affinity to human recombinant TET2 (1099 to 1936) catalytic domain assessed as dissociation constant by micro-scale thermophoresis analysis
[6] = biological target: T1, Methylcytosine dioxygenase TET2; experiment: Potency index, ratio of IC50 of NOG to IC50 of compound for inhibition of recombinant human GST-tagged TET2 (1099 to 1936 residues) expressed in Escherichia coli BL21 (DE3)pLysS assessed as reduction in 5hmc level incubated for 2 hrs by ELISA
[7] = biological target: T2, Methylcytosine dioxygenase TET1 (Homo sapiens, UniProt Q8NFU7); experiment: Inhibition of recombinant human N-terminal Flag-tagged TET1 (1418 to 2136 residues) expressed in Baculovirus infected Sf9 cells assessed as reduction in 5hmc level incubated for 2 hrs by ELISA
T2 sequence (Q8NFU7 whole entry, the tested form may be a part): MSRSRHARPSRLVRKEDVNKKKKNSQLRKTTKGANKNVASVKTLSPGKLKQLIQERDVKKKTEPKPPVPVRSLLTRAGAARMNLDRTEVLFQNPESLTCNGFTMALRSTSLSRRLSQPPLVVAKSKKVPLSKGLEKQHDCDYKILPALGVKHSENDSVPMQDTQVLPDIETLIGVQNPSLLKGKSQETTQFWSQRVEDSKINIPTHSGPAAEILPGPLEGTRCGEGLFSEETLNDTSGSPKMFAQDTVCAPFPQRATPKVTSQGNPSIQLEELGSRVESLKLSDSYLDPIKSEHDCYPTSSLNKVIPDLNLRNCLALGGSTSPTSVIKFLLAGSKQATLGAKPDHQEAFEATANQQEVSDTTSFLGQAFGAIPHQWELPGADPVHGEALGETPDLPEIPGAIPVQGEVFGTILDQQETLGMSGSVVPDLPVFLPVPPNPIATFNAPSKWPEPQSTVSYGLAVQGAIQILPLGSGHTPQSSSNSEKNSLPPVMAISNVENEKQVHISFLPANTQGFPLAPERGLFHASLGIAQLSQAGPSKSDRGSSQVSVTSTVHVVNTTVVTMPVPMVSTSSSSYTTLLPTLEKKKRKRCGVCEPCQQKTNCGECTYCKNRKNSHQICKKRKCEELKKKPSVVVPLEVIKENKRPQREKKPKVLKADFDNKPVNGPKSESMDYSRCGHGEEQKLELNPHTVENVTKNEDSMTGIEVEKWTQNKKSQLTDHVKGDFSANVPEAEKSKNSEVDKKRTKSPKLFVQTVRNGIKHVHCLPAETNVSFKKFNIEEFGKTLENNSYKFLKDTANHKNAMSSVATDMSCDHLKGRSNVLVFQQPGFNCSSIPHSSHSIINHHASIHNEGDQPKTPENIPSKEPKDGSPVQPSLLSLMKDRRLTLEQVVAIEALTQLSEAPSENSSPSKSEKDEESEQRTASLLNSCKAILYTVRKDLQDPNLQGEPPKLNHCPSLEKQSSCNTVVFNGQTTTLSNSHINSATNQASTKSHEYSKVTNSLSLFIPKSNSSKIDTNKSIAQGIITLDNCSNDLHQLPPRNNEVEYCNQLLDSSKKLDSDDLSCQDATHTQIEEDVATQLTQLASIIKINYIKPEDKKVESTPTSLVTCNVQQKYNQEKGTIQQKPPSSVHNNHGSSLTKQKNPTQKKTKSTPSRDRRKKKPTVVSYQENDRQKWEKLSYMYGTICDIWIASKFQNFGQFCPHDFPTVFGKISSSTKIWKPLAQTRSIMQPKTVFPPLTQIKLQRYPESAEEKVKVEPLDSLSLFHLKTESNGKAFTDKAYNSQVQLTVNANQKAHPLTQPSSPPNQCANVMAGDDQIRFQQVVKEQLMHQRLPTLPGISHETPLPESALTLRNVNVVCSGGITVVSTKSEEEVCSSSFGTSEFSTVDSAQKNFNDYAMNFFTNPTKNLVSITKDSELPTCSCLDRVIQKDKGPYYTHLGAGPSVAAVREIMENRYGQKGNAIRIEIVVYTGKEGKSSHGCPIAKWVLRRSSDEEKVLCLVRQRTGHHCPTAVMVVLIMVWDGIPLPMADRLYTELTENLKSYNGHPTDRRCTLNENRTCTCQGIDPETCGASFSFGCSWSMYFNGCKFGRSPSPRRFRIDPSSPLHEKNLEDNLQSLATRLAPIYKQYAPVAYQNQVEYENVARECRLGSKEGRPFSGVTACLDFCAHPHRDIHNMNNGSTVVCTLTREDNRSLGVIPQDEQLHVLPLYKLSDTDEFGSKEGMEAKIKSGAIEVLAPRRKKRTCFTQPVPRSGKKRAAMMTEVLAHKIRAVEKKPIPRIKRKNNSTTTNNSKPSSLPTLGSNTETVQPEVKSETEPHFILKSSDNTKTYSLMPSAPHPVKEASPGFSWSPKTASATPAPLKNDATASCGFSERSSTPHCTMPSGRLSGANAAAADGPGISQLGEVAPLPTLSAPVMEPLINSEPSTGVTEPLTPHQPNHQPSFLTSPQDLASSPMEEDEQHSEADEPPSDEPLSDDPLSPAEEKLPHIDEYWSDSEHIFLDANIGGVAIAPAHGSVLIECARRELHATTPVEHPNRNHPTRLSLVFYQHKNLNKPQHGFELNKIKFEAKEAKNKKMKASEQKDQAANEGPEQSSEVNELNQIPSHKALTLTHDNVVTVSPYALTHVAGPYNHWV

[8] = biological target: T1, Methylcytosine dioxygenase TET2; experiment: Reversible inhibition of recombinant human GST-tagged TET2 (1099 to 1936 residues) expressed in Escherichia coli BL21 (DE3)pLysS assessed as restoration of enzyme activity in presence of alpha-KG at 20 uM incubated for 2 hrs by ELISA
How it was run: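 TET2 catalytic domain (100 nM) preincubated with 12.5 µM inhibitor, then α-KG added at increasing concentrations. Anti-5hmC/HRP detection, TMB read at 450 nm; activity expressed relative.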

[9] = biological target: T3, Methylcytosine dioxygenase TET3 (Homo sapiens, UniProt O43151); experiment: Inhibition of recombinant human N-terminal Flag-tagged C-terminal His-tagged TET3 (824 to 1795 residues) expressed in Baculovirus infected Sf9 cells assessed as reduction in 5hmc level incubated for 2 hrs by ELISA
[10] = biological target: T1, Methylcytosine dioxygenase TET2; experiment: Inhibition of recombinant human GST-tagged TET2 (1099 to 1936 residues) expressed in Escherichia coli BL21 (DE3)pLysS assessed as reduction in 5hmc level incubated for 2 hrs by ELISA
[11] = biological target: T3, Methylcytosine dioxygenase TET3; experiment: Inhibition of TET3 (unknown origin)
[12] = biological target: T2, Methylcytosine dioxygenase TET1; experiment: Inhibition of TET1 (unknown origin)
[13] = biological target: T2, Methylcytosine dioxygenase TET1; experiment: Inhibition of TET1 (unknown origin) at 10 mM in presence of alpha-KG relative to control
[14] = biological target: T1, Methylcytosine dioxygenase TET2; conditions: dose 10.0 mM
[15] = biological target: T2, Methylcytosine dioxygenase TET1; experiment: Inhibition of TET1 (unknown origin) at 50 mM in presence of alpha-KG relative to control
[16] = biological target: T1, Methylcytosine dioxygenase TET2; conditions: dose 50.0 mM

Structure (SMILES) | inhibition (THP-1 [1]) | inhibition (THP-1 [2]) | inhibition (THP-1 [3]) | other results
C=C(CC(F)C(=O)OCC)C(=O)OCC (racemic) | 11% | 41% | 9% | 
CCOC(=O)C(=O)CC1(C(=O)OCC)CC1 | 29% | 33% | 19% | 
O=C(O)/C=C/C(=O)O [FUMARIC ACID] |  |  |  | IC50 [4]: 2400 µM
C=C(CC(C)O)C(=O)OCC (racemic) | 27% | 47% | 15% | 
C=C(CC(F)(F)C(=O)OCC)C(=O)OCC | 20% | 29% | 12% | 
CCC(CC(=O)C(=O)OC)C(=O)OC (centres undefined) | < 5% | < 5% | < 5% | 
C=C(CC(O)C(=O)O)C(=O)O (centres undefined) |  |  |  | Kd [5]: 0.3 µM; Ratio IC50 [6]: 2; IC50 [7]: 1.5 µM; inhibition [8]: Active; IC50 [9]: 8.8 µM
COC(=O)CCC(=O)OC | 7% | 15% | < 5% | 
C=C(C[C@H](O)C(=O)O)C(=O)O |  |  |  | Ratio IC50 [6]: 2; IC50 [10]: 10.5 µM
O=C(O)CC[C@H](O)C(=O)O |  |  |  | IC50 [4]: 3600 µM
C=C(CC(O)(C(=O)OCC)C(C)C)C(=O)OCC (racemic) | 37% | 43% | 17% | 
COC(=O)/C=C/C(=O)OC | 21% | 33% | < 5% | 
C=C(CC(O)(CC)C(=O)OCC)C(=O)OCC (racemic) | 45% | 48% | 29% | 
C=C(NC(C)=O)C(=O)OC | < 5% | < 5% | < 5% | 
CCOC(=O)C(C)CC(F)(F)C(=O)OCC (centres undefined) | 9% | 22% | 14% | 
COC(=O)/C=C/C(=O)C(=O)OC | 17% | 34% | 7% | 
C=C(CC(O)(C(=O)OCC)C(F)(F)F)C(=O)OCC (racemic) | 67% | 79% | 49% | 
C=C(CC(=O)C(=O)OCC)C(=O)OCC | 27% | 44% | < 5% | 

Structure (SMILES) | inhibition (THP-1 [1]) | inhibition (THP-1 [2]) | inhibition (THP-1 [3]) | other results
C=C(CC(C)(O)C(=O)OCC)C(=O)OCC (racemic) | 71% | 80% | 54% | 
O=C(C[C@@H](O)CCc1ccc(O)c(O)c1)O[C@@H]1Cc2c(O)cc(O)cc2C[C@@H]1c1ccc(O)c(O)c1 |  |  |  | IC50 [11]: 2.31 µM; IC50 [12]: 3.48 µM
O=C(O)CCC(=O)O [SUCCINIC ACID] |  |  |  | IC50 [4]: 2800 µM
CC(C)CC(NC(=O)C(=O)O)C(=O)O (centres undefined) |  |  |  | IC50 [4]: 18.1 µM
C=C(CCC(=O)OC)C(=O)OC | 7% | 22% | < 5% | 
CCOC(=O)C(O)CC1(C(=O)OCC)CC1 (racemic) | < 5% | < 5% | < 5% | 
COC(=O)CCC(O)C(=O)OC (centres undefined) | 18% | 29% | 9% | 
C=C(CC(Cl)C(=O)OC)C(=O)OC (centres undefined) | 54% | 66% | 40% | 
O=C(O)CNC(=O)C(=O)O [N-OXALYLGLYCINE] |  |  |  | IC50 [4]: 80 µM
C=C(C[C@@H](O)C(=O)O)C(=O)O |  |  |  | Ratio IC50 [6]: 2; IC50 [10]: 11 µM
COC(=O)CCC(=O)C(=O)OC | < 5% | < 5% | < 5% | 
COC(=O)C(=O)CC(C)C(=O)OC (centres undefined) | < 5% | < 5% | < 5% | 
C=C(CC(O)C(=O)OCC)C(=O)OCC (racemic) | 68% | 73% | 55% | 
O=C(O)/C=C/C(=O)C(=O)O |  |  |  | IC50 [10]: 107 µM
CCOC(=O)C(C)CC(O)C(=O)OCC (racemic) | 14% | 41% | < 5% | 
COC(=O)CNC(=O)C(=O)OC | 62% | 64% | 56% | 
O=C(O)CC[C@@H](O)C(=O)O |  |  |  | inhibition [13]: 28%; IC50 [4]: 6400 µM; inhibition [14]: 33%; inhibition [15]: 47%; inhibition [16]: 83%
